Measurements: ChEMBL document CHEMBL5390247, “Aryl azoles based scaffolds for disrupting tumor microenvironment” (Bioorg Med Chem, 2023)
The source made the active and inactive calls. The calls are words filed in the database; no cut-off is given here.

Tests used:
[1] = Toxicity against interferon gamma-stimulated human THP-1 monocyte cells co-cultured with human HT-29 cells assessed as reduction in cell viability at 100 uM incubated for 48 hrs by flow cytometry analysis; assay type: cell-based; conditions: thp-1, 48 h
Outline: (§1)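 HT-29 cells at 10^5/well seeded and grown 24 h. Medium then replaced with medium containing IFN-γ (10 ng/ml), 5 × 10^5 THP-1 cells/well and compound at 100 µM; DMSO used as control. After 48 h, THP-1 cells collected from supernatant and cancer cells by trypsinisation. Both fixed in 4% paraformaldehyde and counted by flow cytometry relative to control.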

HT-29 [2] = assay: Antiproliferative activity against human HT-29 cells assessed as relative PD-L1 protein expression in membrane at 100 uM incubated for 48 hrs by flow cytometry analysis relative to control; assay type: functional
HT-29 [3] = assay: Immunomodulatory activity in human HT-29 cells co-cultured with interferon gamma-stimulated THP-1 cells assessed as relative PD-L1 protein expression in membrane at 100 uM incubated for 48 hrs by flow cytometry analysis relative to control; assay type: functional
HT-29 [4] = assay: Antiproliferative activity against human HT-29 cells assessed as relative VEGFR-2 protein expression in membrane at 100 uM incubated for 48 hrs by flow cytometry analysis relative to control; assay type: functional
HEK293 [5] = assay: Anti-vasculogenic activity against HEK293 cells assessed as disruption of tube-like structures at 100 uM incubated for 24 hrs by Matrigel based imaging analysis; assay type: functional, cell-based; conditions: Homo sapiens
Outline: (§2)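 HEK-293 cells seeded at 5 × 10^4 cells/well on Matrigel (pre-incubated with medium 24 h at 37 °C), grown 24 h at 37 °C until tube-like structures form; compounds then added in medium and incubated a further 24 h at 37 °C. Disruption of preformed tube-like structures assessed by imaging.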

HT-29 [6] = assay: Immunomodulatory activity in human HT-29 cells co-cultured with interferon gamma-stimulated THP-1 cells assessed as cell viability at 100 uM incubated for 48 hrs by flow cytometry analysis relative to control; assay type: functional; conditions: read-out: Activity; outline: as §1
MCF7 = assay: Antiproliferative activity against human MCF7 cells assessed as reduction in cell viability incubated for 48 hrs by MTT assay; assay type: functional, cell-based; conditions: MCF7, 48 h
Outline: (§3)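 MTT dye-reduction assay. Cells at 5 × 10^3/well in DMEM with 10% FBS, treated with serial dilutions of compound (DMSO stocks) for 2 days at 37 °C, 5% CO2. MTT added for a further 3 h, formazan dissolved in DMSO, absorbance read at 550 nm. Viability expressed as % of untreated cells; IC50 determined graphically from three independent experiments.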

[7] = Cytotoxicity against HEK293 cells assessed as reduction in cell viability incubated for 48 hrs by MTT assay; assay type: toxicity, cell-based; conditions: human; outline: as §3
HT-29 [8] = assay: Antiproliferative activity against human HT-29 cells assessed as relative PD-L1 protein expression in whole cell at 100 uM incubated for 48 hrs by flow cytometry analysis relative to control; assay type: functional
HT-29 [9] = assay: Antiproliferative activity against human HT-29 cells assessed as relative VEGFR-2 protein expression in whole cell at 100 uM incubated for 48 hrs by flow cytometry analysis relative to control; assay type: functional
HT-29 [10] = assay: Antiproliferative activity against human HT-29 cells assessed as relative c-Myc protein expression at 100 uM incubated for 48 hrs by flow cytometry analysis relative to control; assay type: functional
HT-29 [11] = assay: Antiproliferative activity against human HT-29 cells assessed as reduction in cell viability incubated for 48 hrs by MTT assay; assay type: functional, cell-based; conditions: HT-29, 48 h; outline: as §3
HT-29 [12] = assay: Immunomodulatory activity in human HT-29 cells co-cultured with interferon gamma-stimulated THP-1 cells assessed as relative CD-47 protein expression in membrane at 100 uM incubated for 48 hrs by flow cytometry analysis relative to control; assay type: functional
A549 = assay: Antiproliferative activity against human A549 cells assessed as reduction in cell viability incubated for 48 hrs by MTT assay; assay type: functional, cell-based; conditions: A549, 48 h; outline: as §3
HT-29 [13] = assay: Immunomodulatory activity in human HT-29 cells co-cultured with interferon gamma-stimulated THP-1 cells assessed as inhibition of CD-47 protein expression at 100 uM incubated for 48 hrs by flow cytometry analysis relative to control; assay type: functional
HEK293 [14] = assay: Anti-vasculogenic activity against HEK293 cells assessed as disruption of tube-like structures at <75 uM incubated for 24 hrs by Matrigel based imaging analysis; assay type: functional, cell-based; conditions: Homo sapiens; outline: as §2
HMEC-1 [15] = assay: Antiangiogenic activity in HMEC-1 cells assessed as inhibition of endothelial microtubes formation at 100 uM incubated for 24 hrs by matrigel based imaging analysis; assay type: functional, cell-based; conditions: Homo sapiens
Outline: (§4)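 HMEC-1 cells at 2 × 10^4 cells/well seeded on Matrigel (10 mg/mL, gelled 30 min at 37 °C) in EGM-2MV medium with SingleQuots, allowed to attach 30 min at 37 °C. Compounds then added in medium; after 24 h at 37 °C, microtube formation/destruction evaluated from pictures.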

HT-29 [16] = assay: Antiproliferative activity against human HT-29 cells assessed as reduction in IL-6 secretion at 100 uM incubated for 48 hrs by ELISA assay; assay type: functional, cell-based
Outline: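 HT-29 monocultures at 10^5 cells/well treated 48 h with compound at 100 µM in 500 µL growth medium. Media collected and secreted IL-6 measured with a human IL-6 ELISA kit.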

HT-29 [17] = assay: Immunomodulatory activity in human HT-29 cells co-cultured with interferon gamma-stimulated THP-1 cells assessed as reduction in IL-6 level at 100 uM incubated for 48 hrs by ELISA analysis relative to control; assay type: functional; parameters: scale not given: the % may be the effect or the level left
Outline: (§5)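 HT-29 cells co-cultured with IFN-γ (10 ng/ml)-stimulated THP-1 cells and treated 48 h with compound at 100 µM. Culture media collected and IL-6 measured by human IL-6 ELISA, in pg/mL and as % of control. Mean of three experiments.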

HT-29 [18] = assay: Immunomodulatory activity in human HT-29 cells co-cultured with interferon gamma-stimulated THP-1 cells assessed as inhibition of PD-L1 protein expression in cell surface at 100 uM incubated for 48 hrs by flow cytometry analysis relative to control; assay type: functional
HT-29 [19] = assay: Immunomodulatory activity in human HT-29 cells co-cultured with interferon gamma-stimulated THP-1 cells assessed as relative IL-6 level at 100 uM incubated for 48 hrs by ELISA analysis relative to control; assay type: functional; outline: as §5
HMEC-1 [20] = assay: Antiangiogenic activity in HMEC-1 cells assessed as inhibition of endothelial microtubes formation at <75 uM incubated for 24 hrs by matrigel based imaging analysis; assay type: functional, cell-based; conditions: Homo sapiens; outline: as §4
HT-29 [21] = assay: Immunomodulatory activity in human HT-29 cells co-cultured with interferon gamma-stimulated THP-1 cells assessed as IL-6 level at 100 uM incubated for 48 hrs by ELISA analysis (reference value: 192 +/- 16 pg/ml); assay type: functional; outline: as §5
HT-29 [22] = assay: Immunomodulatory activity in human HT-29 cells co-cultured with interferon gamma-stimulated THP-1 cells assessed as inhibition of cell growth at 100 uM incubated for 48 hrs by flow cytometry analysis relative to control; assay type: functional; outline: as §1
HT-29 [23] = assay: Immunomodulatory activity in human HT-29 cells co-cultured with interferon gamma-stimulated THP-1 cells assessed as inhibition of IL-6 secretion at 100 uM incubated for 48 hrs by ELISA analysis relative to control; assay type: functional; outline: as §5

Structure (SMILES)	Activity [1]	Activity (HT-29 [2]) [%]	Activity (HT-29 [3]) [%]	Activity (HT-29 [4]) [%]	Activity (HEK293 [5])	viability at 100 µM (HT-29 [6]) [%]	Activity (HT-29 [8]) [%]	Activity (HT-29 [9]) [%]	Activity (HT-29 [10]) [%]	Activity (HT-29 [12]) [%]	inhibition at 100 µM (HT-29 [13]) [%]	Activity (HEK293 [14])	Activity (HMEC-1 [15])	Activity (HT-29 [16])	inhibition at 100 µM (HT-29 [18]) [%]	Activity (HT-29 [19]) [%]	Activity (HMEC-1 [20])	Activity (HT-29 [21]) [pg/mL]	inhibition at 100 µM (HT-29 [22]) [%]	inhibition at 100 µM (HT-29 [23]) [%]	other results
Nc1cccc(-c2nnn(Cc3ccc(Br)cc3)n2)c1	Non-Toxic	92	70	>100	Active	6	>100	>100	76	60	> 30	inactive	Active	inactive	70	3	inactive	5	> 90		IC50 (MCF7): 44 µM; IC50 at 48 h [7]: > 100 µM; IC50 (HT-29 [11]): > 100 µM; IC50 (A549): > 100 µM; Activity (HT-29 [17]): >95%
Nc1cccc(-c2nnn(Cc3cccc(Br)c3)n2)c1	Non-Toxic	66	64	>100	Active	19	>100	>100	83		> 30	inactive	Active		70		inactive		> 70		
Nc1cccc(-c2cn(Cc3cccc(Cl)c3)nn2)c1	Non-Toxic		122			8				96				inactive		20		38	> 90	> 80	
Nc1cccc(-c2cn(Cc3ccccc3Cl)nn2)c1	Non-Toxic		116			51				91				inactive		6		12		> 80	
Nc1cccc(-c2nnn(Cc3ccccc3Br)n2)c1	Non-Toxic	64	65	>100	Active	23	>100	92	90		> 30	inactive	Active		70		inactive		> 70		
